From the M2OR odorant receptor database
Residue numbers refer to the chain shown, from its start.

Assays:
Settings in all cases: stereoisomer not certain
OR6C65 (Homo sapiens) = target: T1, OR6C65 (Homo sapiens) (UniProt A6NJZ3)
T1 sequence (whole entry): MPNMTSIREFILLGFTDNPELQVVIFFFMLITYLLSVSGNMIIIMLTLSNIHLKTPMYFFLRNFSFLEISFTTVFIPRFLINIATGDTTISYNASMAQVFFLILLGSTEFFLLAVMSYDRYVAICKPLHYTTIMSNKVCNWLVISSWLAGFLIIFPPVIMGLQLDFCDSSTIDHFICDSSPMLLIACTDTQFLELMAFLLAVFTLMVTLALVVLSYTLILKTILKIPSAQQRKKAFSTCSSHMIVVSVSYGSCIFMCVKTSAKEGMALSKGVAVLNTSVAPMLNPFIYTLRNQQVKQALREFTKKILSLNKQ
Outline: (§1)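 Whether a receptor–molecule pair is responsive (active) rests on the original authors' judgment that its measured signal was statistically different from baseline. Pairs without that judgment are non-responsive (inactive). Sources used varied assay methods, commonly transient luciferase assays in mammalian cell lines.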

OR6C68 (Homo sapiens) = target: T2, OR6C68 (Homo sapiens) (UniProt A6NDL8)
T2 sequence (whole entry): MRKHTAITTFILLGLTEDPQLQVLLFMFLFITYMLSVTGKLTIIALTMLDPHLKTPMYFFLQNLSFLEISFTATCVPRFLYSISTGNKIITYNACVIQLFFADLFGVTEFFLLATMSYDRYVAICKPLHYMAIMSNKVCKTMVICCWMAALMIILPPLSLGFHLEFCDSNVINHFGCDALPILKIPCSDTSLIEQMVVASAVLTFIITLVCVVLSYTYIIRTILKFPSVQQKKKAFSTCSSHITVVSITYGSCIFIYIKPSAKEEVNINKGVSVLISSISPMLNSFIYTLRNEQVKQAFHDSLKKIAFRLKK
Outline: as §1

OR6C70 (Homo sapiens) = target: T3, OR6C70 (Homo sapiens) (UniProt A6NIJ9)
T3 sequence (whole entry): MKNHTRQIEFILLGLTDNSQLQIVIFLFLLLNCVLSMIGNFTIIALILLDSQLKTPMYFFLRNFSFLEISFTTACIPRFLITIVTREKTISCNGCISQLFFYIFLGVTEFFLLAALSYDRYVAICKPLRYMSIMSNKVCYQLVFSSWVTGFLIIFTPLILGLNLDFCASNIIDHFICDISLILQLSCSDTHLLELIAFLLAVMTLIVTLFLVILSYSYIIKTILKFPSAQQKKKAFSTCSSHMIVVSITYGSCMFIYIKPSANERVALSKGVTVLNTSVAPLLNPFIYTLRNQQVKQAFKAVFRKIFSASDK
Outline: as §1

OR6C74 (Homo sapiens) = target: T4, OR6C74 (Homo sapiens) (UniProt A6NCV1)
T4 sequence (whole entry): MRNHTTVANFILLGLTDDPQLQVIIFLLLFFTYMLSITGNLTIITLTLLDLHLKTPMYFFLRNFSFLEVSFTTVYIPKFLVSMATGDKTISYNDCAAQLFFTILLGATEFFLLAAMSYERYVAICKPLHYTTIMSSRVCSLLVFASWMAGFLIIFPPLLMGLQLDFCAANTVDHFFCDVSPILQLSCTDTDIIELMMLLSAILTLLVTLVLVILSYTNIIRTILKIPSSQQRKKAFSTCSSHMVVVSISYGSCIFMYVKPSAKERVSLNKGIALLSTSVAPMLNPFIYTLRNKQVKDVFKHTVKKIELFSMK
Outline: as §1

OR6C75 (Homo sapiens) = target: T5, OR6C75 (Homo sapiens) (UniProt A6NL08)
T5 sequence (whole entry): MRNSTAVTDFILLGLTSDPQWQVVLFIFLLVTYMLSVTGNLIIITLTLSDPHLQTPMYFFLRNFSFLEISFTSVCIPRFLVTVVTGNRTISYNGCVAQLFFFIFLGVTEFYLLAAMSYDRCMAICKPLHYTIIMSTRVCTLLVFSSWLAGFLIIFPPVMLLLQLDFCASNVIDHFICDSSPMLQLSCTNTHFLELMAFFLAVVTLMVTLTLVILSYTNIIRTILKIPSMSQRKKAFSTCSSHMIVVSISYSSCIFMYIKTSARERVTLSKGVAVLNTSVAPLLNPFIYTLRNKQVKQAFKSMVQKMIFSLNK
Outline: as §1

OR6C76 (Homo sapiens) = target: T6, OR6C76 (Homo sapiens) (UniProt A6NM76)
T6 sequence (whole entry): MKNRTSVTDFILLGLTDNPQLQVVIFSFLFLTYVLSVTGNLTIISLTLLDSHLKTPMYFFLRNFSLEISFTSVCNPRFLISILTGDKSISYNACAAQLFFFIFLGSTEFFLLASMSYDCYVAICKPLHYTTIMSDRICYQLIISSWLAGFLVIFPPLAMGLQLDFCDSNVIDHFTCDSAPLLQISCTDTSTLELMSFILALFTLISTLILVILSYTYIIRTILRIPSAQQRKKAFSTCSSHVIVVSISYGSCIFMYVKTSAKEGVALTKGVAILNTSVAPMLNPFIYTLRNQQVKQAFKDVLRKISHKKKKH
Outline: as §1

OR6F1 (Homo sapiens) = target: T7, OR6F1 (Homo sapiens) (UniProt Q8NGZ6)
T7 sequence (whole entry): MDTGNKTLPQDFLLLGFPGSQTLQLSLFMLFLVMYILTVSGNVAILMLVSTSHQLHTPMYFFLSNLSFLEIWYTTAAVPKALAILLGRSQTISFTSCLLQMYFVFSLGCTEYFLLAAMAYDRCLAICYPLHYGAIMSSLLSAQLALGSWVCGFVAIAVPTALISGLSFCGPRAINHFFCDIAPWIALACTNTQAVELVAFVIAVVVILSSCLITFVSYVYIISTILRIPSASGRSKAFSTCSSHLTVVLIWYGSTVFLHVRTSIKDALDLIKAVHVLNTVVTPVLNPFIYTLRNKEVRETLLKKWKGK
Outline: as §1

OR6J1 (Homo sapiens) [1] = target: T8, OR6J1 (Homo sapiens) (UniProt Q8NGC5)
T8 sequence (whole entry): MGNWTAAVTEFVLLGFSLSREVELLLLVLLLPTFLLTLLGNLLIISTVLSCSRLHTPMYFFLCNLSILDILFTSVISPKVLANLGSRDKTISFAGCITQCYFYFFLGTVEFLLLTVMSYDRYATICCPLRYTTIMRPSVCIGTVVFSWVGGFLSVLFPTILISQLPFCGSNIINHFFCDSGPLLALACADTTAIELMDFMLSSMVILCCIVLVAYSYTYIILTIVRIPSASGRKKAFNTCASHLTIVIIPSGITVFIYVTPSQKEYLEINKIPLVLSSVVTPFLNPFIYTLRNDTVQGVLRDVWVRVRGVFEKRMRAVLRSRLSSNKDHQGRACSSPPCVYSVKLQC
Outline: as §1

OR6K2 (Homo sapiens) = target: T9, OR6K2 (Homo sapiens) (UniProt Q8NGY2)
T9 sequence (whole entry): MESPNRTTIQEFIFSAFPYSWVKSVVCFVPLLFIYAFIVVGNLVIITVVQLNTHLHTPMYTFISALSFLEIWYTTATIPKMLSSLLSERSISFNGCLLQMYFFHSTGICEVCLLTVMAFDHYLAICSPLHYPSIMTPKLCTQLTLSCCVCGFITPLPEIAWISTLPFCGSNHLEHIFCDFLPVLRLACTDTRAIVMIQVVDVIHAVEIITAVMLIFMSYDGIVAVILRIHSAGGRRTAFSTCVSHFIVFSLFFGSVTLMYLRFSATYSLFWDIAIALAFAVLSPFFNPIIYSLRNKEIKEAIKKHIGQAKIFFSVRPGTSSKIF
Outline: as §1

OR6K3 (Homo sapiens) = target: T10, OR6K3 (Homo sapiens) (UniProt Q8NGY3)
T10 sequence (whole entry): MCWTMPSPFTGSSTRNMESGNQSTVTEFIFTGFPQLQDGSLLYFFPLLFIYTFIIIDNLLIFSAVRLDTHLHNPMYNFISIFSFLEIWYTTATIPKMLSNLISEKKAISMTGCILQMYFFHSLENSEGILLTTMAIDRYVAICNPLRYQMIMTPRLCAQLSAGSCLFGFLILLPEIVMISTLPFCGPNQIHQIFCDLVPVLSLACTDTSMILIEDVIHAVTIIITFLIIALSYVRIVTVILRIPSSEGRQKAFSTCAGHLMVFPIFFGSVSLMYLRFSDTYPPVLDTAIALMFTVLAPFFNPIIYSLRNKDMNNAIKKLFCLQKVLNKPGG
Outline: as §1

OR6K6 (Homo sapiens) = target: T11, OR6K6 (Homo sapiens) (UniProt Q8NGW6)
T11 sequence (whole entry): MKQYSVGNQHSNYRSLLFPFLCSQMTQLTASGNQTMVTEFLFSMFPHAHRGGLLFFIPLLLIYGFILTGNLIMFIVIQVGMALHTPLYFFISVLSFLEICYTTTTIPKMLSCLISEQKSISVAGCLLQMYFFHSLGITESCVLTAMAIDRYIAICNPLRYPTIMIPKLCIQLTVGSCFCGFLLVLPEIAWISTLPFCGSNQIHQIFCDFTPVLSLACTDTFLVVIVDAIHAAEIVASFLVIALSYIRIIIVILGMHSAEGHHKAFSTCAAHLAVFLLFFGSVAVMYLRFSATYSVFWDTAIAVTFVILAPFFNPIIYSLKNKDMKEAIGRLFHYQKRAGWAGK
Outline: as §1

OR6M1 (Homo sapiens) = target: T12, OR6M1 (Homo sapiens) (UniProt Q8NGM8)
T12 sequence (whole entry): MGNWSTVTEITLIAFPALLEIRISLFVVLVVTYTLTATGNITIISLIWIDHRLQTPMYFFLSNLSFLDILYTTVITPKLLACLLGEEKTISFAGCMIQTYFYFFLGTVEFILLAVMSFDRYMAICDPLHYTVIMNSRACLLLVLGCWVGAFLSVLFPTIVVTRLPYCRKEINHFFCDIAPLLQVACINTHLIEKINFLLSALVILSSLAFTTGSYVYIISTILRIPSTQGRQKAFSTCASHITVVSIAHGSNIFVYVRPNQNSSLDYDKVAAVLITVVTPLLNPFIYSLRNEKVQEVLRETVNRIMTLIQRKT
Outline: as §1

OR6N1 (Homo sapiens) = target: T13, OR6N1 (Homo sapiens) (UniProt Q8NGY5)
T13 sequence (whole entry): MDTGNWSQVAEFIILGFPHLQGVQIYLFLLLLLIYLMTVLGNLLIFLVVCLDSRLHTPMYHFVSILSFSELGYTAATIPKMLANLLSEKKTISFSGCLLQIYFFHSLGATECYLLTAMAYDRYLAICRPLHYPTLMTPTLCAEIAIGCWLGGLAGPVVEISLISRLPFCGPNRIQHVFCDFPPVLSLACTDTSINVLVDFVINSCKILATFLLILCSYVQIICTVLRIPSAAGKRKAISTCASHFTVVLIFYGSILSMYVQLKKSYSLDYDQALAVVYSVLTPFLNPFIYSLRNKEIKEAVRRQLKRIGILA
Outline: as §1

OR6N2 (Homo sapiens) = target: T14, OR6N2 (Homo sapiens) (UniProt Q8NGY6)
T14 sequence (whole entry): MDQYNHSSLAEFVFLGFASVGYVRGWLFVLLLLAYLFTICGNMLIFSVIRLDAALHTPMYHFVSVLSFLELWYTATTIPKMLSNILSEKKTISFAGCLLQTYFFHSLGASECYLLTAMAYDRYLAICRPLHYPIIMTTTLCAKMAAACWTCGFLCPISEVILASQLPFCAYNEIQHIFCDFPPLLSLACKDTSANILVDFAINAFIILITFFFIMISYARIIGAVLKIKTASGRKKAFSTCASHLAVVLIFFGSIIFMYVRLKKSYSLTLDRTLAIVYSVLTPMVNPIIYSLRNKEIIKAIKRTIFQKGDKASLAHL
Outline: as §1

OR6P1 (Homo sapiens) = target: T15, OR6P1 (Homo sapiens) (UniProt Q8NGX9)
T15 sequence (whole entry): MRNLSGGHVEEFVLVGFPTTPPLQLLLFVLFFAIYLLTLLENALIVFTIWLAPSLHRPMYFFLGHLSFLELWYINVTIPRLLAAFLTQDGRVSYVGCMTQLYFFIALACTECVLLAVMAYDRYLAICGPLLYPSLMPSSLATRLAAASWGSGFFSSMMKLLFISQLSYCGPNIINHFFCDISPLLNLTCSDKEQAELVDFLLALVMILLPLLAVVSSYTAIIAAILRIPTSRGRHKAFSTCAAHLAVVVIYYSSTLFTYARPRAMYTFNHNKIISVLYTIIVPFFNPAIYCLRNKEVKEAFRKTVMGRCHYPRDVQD
Outline: as §1

OR6Q1 (Homo sapiens) = target: T16, OR6Q1 (Homo sapiens) (UniProt Q8NGQ2)
T16 sequence (whole entry): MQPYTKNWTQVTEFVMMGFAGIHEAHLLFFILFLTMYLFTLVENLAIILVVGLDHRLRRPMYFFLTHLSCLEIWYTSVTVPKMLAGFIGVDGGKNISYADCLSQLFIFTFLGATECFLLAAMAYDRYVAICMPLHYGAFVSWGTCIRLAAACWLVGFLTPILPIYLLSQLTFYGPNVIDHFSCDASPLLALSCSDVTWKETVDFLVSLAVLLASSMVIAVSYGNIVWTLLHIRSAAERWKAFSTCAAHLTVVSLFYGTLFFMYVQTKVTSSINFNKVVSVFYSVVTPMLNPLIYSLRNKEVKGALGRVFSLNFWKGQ
Outline: as §1

OR6J1 (Homo sapiens) [2] = target: T17, OR6J1 (Homo sapiens) (UniProt Q8NGC5); remark: listed apart in the source
T17 sequence (whole entry): T8 sequence (whole entry) with P250S
Outline: as §1

OR6K3 = test system: T18, OR6K3
T18 sequence (whole entry): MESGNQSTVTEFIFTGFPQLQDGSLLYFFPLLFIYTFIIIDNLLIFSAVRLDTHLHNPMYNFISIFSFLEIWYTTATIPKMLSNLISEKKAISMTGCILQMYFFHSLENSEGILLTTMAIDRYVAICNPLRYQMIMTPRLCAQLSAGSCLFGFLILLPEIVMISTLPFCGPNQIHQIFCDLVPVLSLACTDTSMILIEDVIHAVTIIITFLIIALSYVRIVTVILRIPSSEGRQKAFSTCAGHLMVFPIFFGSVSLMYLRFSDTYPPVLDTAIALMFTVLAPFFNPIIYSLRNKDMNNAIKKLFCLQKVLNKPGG
Outline: as §1

OR6M1 R224C = test system: T19, OR6M1 R224C
T19 sequence (whole entry): T12 sequence (whole entry) with R224C
Outline: as §1

OR6M1 T276K = test system: T20, OR6M1 T276K
T20 sequence (whole entry): T12 sequence (whole entry) with T276K
Outline: as §1

Measured: odorant receptor agonist call;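 further: active if original authors judged signal statistically different from baseline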

CCCCCC(=O)C(C)C(C)=O (centres undefined)
not listed: OR6J1 (Homo sapiens) [2] | OR6K3 | OR6M1 R224C | OR6M1 T276K
inactive: all other assays above

CCC1OC(C)=C(O)C1=O (centres undefined)
not listed: OR6J1 (Homo sapiens) [1] | OR6K3 (Homo sapiens)
inactive: all other assays above
